The values that follow come from PubChem BioAssay.

The nature of test [1]: reducers of endogenous Her2 protein level, primary screen, SKBR3 breast tumor cells, AlphaScreen, ATP viability (AID 461;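 active = Her2 level under about 52% in both replicate screens, with viability over 70% of control, limit read from the data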;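 for Her2 level: lower value means less Her2 protein in the cells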;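 for viability: percent of carrier control wells set as 100% viability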). The note with it: 18-24 h, measured here: SKBR3 viability, ATP luminescence, at 10 µM. (Bead proximity is the source of the signal in Alpha formats.)
The target of test [2] is Receptor tyrosine-protein kinase erbB-2 (Homo sapiens) (UniProt P04626). Described as above. The note with it: 18-24 h, at 10 µM, stronger effect = lower value.
Sequence of Receptor tyrosine-protein kinase erbB-2 (Homo sapiens) (P04626 whole entry, looked up): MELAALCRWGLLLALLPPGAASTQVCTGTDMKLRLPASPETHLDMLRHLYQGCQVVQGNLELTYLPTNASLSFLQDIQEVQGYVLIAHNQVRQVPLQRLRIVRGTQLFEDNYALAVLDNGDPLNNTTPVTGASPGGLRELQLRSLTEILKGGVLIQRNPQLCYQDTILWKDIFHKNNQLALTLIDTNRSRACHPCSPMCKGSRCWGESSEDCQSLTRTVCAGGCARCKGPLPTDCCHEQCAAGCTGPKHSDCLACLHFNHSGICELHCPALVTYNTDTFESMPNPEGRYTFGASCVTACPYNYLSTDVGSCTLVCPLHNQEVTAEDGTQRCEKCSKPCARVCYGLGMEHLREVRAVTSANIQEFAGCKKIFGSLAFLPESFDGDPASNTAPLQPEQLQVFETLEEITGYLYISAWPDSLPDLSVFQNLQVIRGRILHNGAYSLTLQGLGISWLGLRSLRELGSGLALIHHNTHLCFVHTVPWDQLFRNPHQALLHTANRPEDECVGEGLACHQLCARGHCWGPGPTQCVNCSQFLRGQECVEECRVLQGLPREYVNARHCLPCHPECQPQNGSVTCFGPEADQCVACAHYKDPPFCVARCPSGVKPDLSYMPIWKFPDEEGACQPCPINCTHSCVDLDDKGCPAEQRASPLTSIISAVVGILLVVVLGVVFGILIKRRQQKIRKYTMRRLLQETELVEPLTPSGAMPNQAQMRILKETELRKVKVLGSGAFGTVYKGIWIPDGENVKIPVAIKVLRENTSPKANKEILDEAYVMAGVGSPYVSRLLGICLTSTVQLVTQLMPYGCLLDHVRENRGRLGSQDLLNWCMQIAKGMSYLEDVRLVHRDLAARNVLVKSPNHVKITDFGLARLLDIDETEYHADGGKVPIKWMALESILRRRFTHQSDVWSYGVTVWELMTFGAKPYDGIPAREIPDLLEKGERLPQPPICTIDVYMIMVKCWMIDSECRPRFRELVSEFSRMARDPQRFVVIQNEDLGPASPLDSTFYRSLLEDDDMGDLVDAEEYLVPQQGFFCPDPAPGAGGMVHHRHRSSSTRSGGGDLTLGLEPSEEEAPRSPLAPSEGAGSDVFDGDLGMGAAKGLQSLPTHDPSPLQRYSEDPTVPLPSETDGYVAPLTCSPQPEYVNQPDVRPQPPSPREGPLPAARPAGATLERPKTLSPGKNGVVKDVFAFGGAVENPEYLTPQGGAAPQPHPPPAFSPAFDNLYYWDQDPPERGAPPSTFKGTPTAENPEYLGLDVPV
Test [3] in a line: SK-BR-3 cell growth inhibitors, pilot screen, 24 h, human (AID 572;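 active = viability at or below 10% of carrier control in both of two separate runs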;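 note: compound exposure lasted between 18 and 24 h rather than exactly 24 h; 100% = carrier-treated control wells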). The note with it: SK-BR-3 viability, CellTiter-Glo luminescence, at 10 µM, stronger effect = lower value.
A short description of test [4]: HUVEC growth inhibition – cell-based, human, primary screen (AID 575;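 active = viability at or below 30% in both replicate assays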;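 note: 100% = median of untreated cell wells with 0.1% DMSO on each plate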). The note with it: HUVEC proliferation, CellTiter-Glo luminescence, 72 h; at 10 µM; stronger effect = lower value. An outline of the steps:
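Timing: 72 h treatment at 37 °C; material: HUVEC primary cells; technique: CellTiter-Glo luminescence measuring cellular ATP; controls: vehicle and MePR control wells; measure: percent of median DMSO-control luminescence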
(In general: ATP-based viability assays read luminescence as a measure of living cells.)

A short description of test [5]: growth inhibitors of H69AR lung tumor, primary screen, human, duplicate replicates (AID 580).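 Note: 100% = mean luminescence of untreated wells and 0% = no signal.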 The note with it: H69AR lung tumor cells viability, ATP luminescence, 72 h; at 10 µM; stronger effect = lower value.
The nature of test [6]: reversal of MRP1-mediated doxorubicin resistance, pilot screen, H69AR cells, doxorubicin co-treatment (AID 601;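 active = viability loss from added drug above about 55%, and viability with drug at most 40%, in both replicates, limit read from the data, passing the limit was not always enough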). As to conditions: CellTiter-Glo, 72 h, at 10 µM; for differential viability (reversal): stronger effect = higher value.
Test [7] can be described thus: 384-well plate pilot, post-Golgi transport modulator project, inhibition of yeast transport mutant growth (AID 636; in the data active = inhibition above about 31%). The note with it: absorbance 615 nm, about 18 h, stronger effect = higher value.
The nature of test [8]: growth suppression of yeast trafficking mutant, preliminary HTS, modulators of trafficking downstream of Golgi apparatus project, 1536-format plate, OD 615 nm (AID 637; in the data active = inhibition above about 30%). The note with it: yeast transport mutant growth, absorbance 615 nm, 18 h; stronger effect = higher value.
Setting [9] is: H69AR cells + 2 uM doxorubicin, measured here: viability with 2 uM doxorubicin, stronger effect = lower value.
Where [10] appears, read: H69AR cells, compound alone cytotoxicity.

Active and inactive are the calls of the source.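 Rule for the calls, unless noted: active = viability at or under a set limit in both replicates, limit being median viability minus 3 SD (cut at about 48% in these data, passing the limit was not always enough); inconclusive = at or under the limit in just one replicate; inactive = at or above the limit in both replicates.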

The term viability denotes a read-out of living cells in per cent, often relative to untreated cells. One may read the inhibition as the drop in the measured response relative to a control, in per cent. In the case of `Cc1cc(C)n(-c2nnc(C)n2/N=C/c2ccccc2F)n1`, the viability in test [1] is 94%; in test [3] it was 94% (inactive); in test [4], 110% (inactive); in test [5] it was 98.3% (inactive); in test [6] (setting [9]), 84.9%; in test [6] (setting [10]), 98.3%. Further, the Her2 level in test [2] is 89% (inactive). Moreover, the differential viability (reversal) in test [6] (H69AR cells + 2 uM doxorubicin) was 13.3% (inactive). Also, the inhibition in test [7] was -7.07% (inactive); in test [8] it was 4.59% (inactive).

As to `NC(=O)NC(c1ccccc1)c1ccccc1F` (stereo not given), the viability in test [1] is 91%; in test [3], 91% (inactive); in test [4], 91.6% (inactive); in test [5], 105% (inactive); in test [6] (setting [9]), 98.3%; in test [6] (setting [10]), 105%. Moreover, the Her2 level in test [2] was 106% (inactive). Moreover, in test [6] (H69AR cells + 2 uM doxorubicin), the differential viability (reversal) is 6.78% (inactive). Besides, the inhibition in test [7] is -0.51% (inactive); in test [8], -8% (inactive).

As to `CCn1cc(C(C)NC(=O)COc2ccc(Cl)cc2C)c(C)n1` (stereo not given), the viability in test [1] is 97%; in test [3] it was 97% (inactive); in test [4] it was 93.9% (inactive); in test [5] it was 105% (inactive); in test [6] (setting [9]), 91.3%; in test [6] (setting [10]) it was 105%. In addition, in test [2], the Her2 level was 101% (inactive). Besides, the differential viability (reversal) in test [6] (H69AR cells + 2 uM doxorubicin) is 13.9% (inactive). Further, the results for the inhibition in test [7] and in test [8] were -2.89% (inactive) and -4% (inactive), respectively.

With `CCOC(=O)C(C)Sc1nc2c(cnn2-c2ccc(C)cc2)c(=O)[nH]1` (stereo not given), the viability in test [1] was 83%; in test [3] it was 83% (inactive); in test [4], 51.8% (inactive); in test [5], 14.4% (active); in test [6] (setting [9]), 72.6%; in test [6] (setting [10]), 14.4%. Also, in test [2], the Her2 level was 85.5% (inactive). The differential viability (reversal) in test [6] (H69AR cells + 2 uM doxorubicin) is -58.2% (inactive). The inhibition in test [7] is -2.53% (inactive); in test [8], -11.2% (inactive).

As for `Cc1[nH]c2ccccc2c(=O)c1CN(C)Cc1ccccc1`, the viability in test [1] is 92.5%; in test [3] it was 92.5% (inactive); in test [4], 100% (inactive); in test [5], 91.8% (inactive); in test [6] (setting [9]), 89.3%; in test [6] (setting [10]), 91.8%. For the same molecule, in test [2], the Her2 level is 95% (inactive). The differential viability (reversal) in test [6] (H69AR cells + 2 uM doxorubicin) is 2.49% (inactive). The inhibition was -4.21% (inactive) in test [7] and -0.98% (inactive) in test [8].

In the case of `COC(=O)c1cc2ccsc2n1Cc1nc(-c2ccc(OC)cc2)oc1C`, the viability in test [1] is 85.5%; in test [3], 85.5% (inactive); in test [4] it was 67.5% (inactive); in test [5] it was 83.6% (inactive); in test [6] (setting [9]), 95.6%; in test [6] (setting [10]), 83.6%. Further, the Her2 level in test [2] was 82% (inactive). The differential viability (reversal) in test [6] (H69AR cells + 2 uM doxorubicin) is -12% (inactive). Besides, the inhibition is 0.13% (inactive) in test [7] and -4.67% (inactive) in test [8].

As to `COc1ccc(C2N(C(=O)c3ccccc3)CCN2C(=O)c2ccccc2)cc1`, the viability in test [1] was 114%; in test [3], 114% (inactive); in test [4], 113% (inactive); in test [5], 103% (inactive); in test [6] (setting [9]), 100%; in test [6] (setting [10]), 103%. In addition, in test [2], the Her2 level was 103% (inactive). Further, the differential viability (reversal) in test [6] (H69AR cells + 2 uM doxorubicin) was 2.48% (inactive). In addition, the inhibition was -1.04% (inactive) in test [7] and 5.41% (inactive) in test [8].

With `CCOC(=O)c1oc2ccccc2c1CSc1nnnn1-c1ccc(OC)cc1`, the viability in test [1] is 82.5%; in test [3] it was 82.5% (inactive); in test [4], 77.4% (inactive); in test [5] it was 75% (inactive); in test [6] (setting [9]), 73.9%; in test [6] (setting [10]), 75%. Further, the Her2 level in test [2] was 69% (inactive). For the same molecule, the differential viability (reversal) in test [6] (H69AR cells + 2 uM doxorubicin) was 1.07% (inactive). Further, the figures for the inhibition in test [7] and in test [8] were -4.8% (inactive) and 0.16% (inactive), respectively.

`Cc1cc(C(=O)NCc2cccnc2)n(-c2ccccc2)n1`: the viability in test [1] was 93.5%; in test [3], 93.5% (inactive); in test [4], 102% (inactive); in test [5], 107% (inactive); in test [6] (setting [9]), 92.9%; in test [6] (setting [10]), 107%. For the same molecule, the Her2 level in test [2] is 97% (inactive). Moreover, the differential viability (reversal) in test [6] (H69AR cells + 2 uM doxorubicin) was 14.4% (inactive). The values for the inhibition in test [7] and in test [8] were -0.93% (inactive) and -6.07% (inactive), respectively.

With `COc1cc(C2C(C(=O)c3ccc(C)o3)=C(O)C(=O)N2c2cc(C)on2)cc(Br)c1O` (stereo not given), the viability is 102% in test [1]; 102% (inactive) in test [3]; 99.8% (inactive) in test [4]; 95.7% (inactive) in test [5]; 86.9% in test [6] (setting [9]); 95.7% in test [6] (setting [10]). The Her2 level in test [2] is 93% (inactive). Moreover, the differential viability (reversal) in test [6] (H69AR cells + 2 uM doxorubicin) was 8.72% (inactive). Moreover, the inhibition in test [7] was -1.97% (inactive); in test [8], -3.49% (inactive).

With `O=C(NCC(c1cccnc1)N1CCOCC1)c1cccs1` (stereo not given), the viability is 101% in test [1]; 101% (inactive) in test [3]; 89.6% (inactive) in test [4]; 92.5% (inactive) in test [5]; 93.1% in test [6] (setting [9]); 92.5% in test [6] (setting [10]). The Her2 level in test [2] was 75.5% (inactive). The differential viability (reversal) in test [6] (H69AR cells + 2 uM doxorubicin) was -0.595% (inactive). In addition, the inhibition in test [7] is -2.24% (inactive); in test [8], 11.2% (inactive).

Take `O=C(c1ccco1)N1CCN(c2cccc(Cl)c2)CC1`: the viability is 101% in test [1]; 101% (inactive) in test [3]; 88.1% (inactive) in test [4]; 97.9% (inactive) in test [5]; 92.7% in test [6] (setting [9]); 97.9% in test [6] (setting [10]). For the same molecule, the Her2 level in test [2] was 103% (inactive). In addition, in test [6] (H69AR cells + 2 uM doxorubicin), the differential viability (reversal) is 5.25% (inactive). For the same molecule, the inhibition is -0.93% (inactive) in test [7] and -9.68% (inactive) in test [8].

As for `Cc1cccc(OCCCC(=O)O)c1`, the viability in test [1] was 101%; in test [3], 101% (inactive); in test [4] it was 93.5% (inactive); in test [5] it was 89.4% (inactive); in test [6] (setting [9]), 93.5%; in test [6] (setting [10]), 89.4%. The Her2 level in test [2] was 102% (inactive). Also, the differential viability (reversal) in test [6] (H69AR cells + 2 uM doxorubicin) is -4.09% (inactive). Further, the inhibition in test [7] is -4.73% (inactive); in test [8], -6.83% (inactive).

On to `Cc1cc(NC(=O)Cc2cn3ccsc3n2)n(-c2ccccc2)n1`, for which the viability is 91% in test [1]; 91% (inactive) in test [3]; 91.8% (inactive) in test [4]; 94.9% (inactive) in test [5]; 89.9% in test [6] (setting [9]); 94.9% in test [6] (setting [10]). In addition, in test [2], the Her2 level is 103% (inactive). Moreover, the differential viability (reversal) in test [6] (H69AR cells + 2 uM doxorubicin) is 5.08% (inactive). The values for the inhibition in test [7] and in test [8] were -0.64% (inactive) and 0.33% (inactive), respectively.

For `O=C(c1ccccc1)c1ccncc1`, the viability in test [1] is 100%; in test [3], 100% (inactive); in test [4], 100% (inactive); in test [5], 92.4% (inactive); in test [6] (setting [9]), 96%; in test [6] (setting [10]) it was 92.4%. Further, in test [2], the Her2 level is 76.5% (inactive). Also, in test [6] (H69AR cells + 2 uM doxorubicin), the differential viability (reversal) was -3.62% (inactive). In addition, the results for the inhibition in test [7] and in test [8] were -6.05% (inactive) and 5.33% (inactive), respectively.

Take `O=C(Nc1ccc2oc(-c3ccncc3)nc2c1)c1cccs1`: the viability in test [1] is 96%; in test [3], 96% (inactive); in test [4], 88.9% (inactive); in test [5] it was 79.6% (inactive); in test [6] (setting [9]) it was 78.9%; in test [6] (setting [10]), 79.6%. In addition, the Her2 level in test [2] is 112% (inactive). The differential viability (reversal) in test [6] (H69AR cells + 2 uM doxorubicin) is 0.7% (inactive). The values for the inhibition in test [7] and in test [8] were -2.76% (inactive) and 2.3% (inactive), respectively.
